Results taken from the M2OR odorant receptor database.

target: T1, OR5M3 (Homo sapiens) (UniProt Q8NGP4); conditions: stereoisomer not certain
T1 sequence (whole entry): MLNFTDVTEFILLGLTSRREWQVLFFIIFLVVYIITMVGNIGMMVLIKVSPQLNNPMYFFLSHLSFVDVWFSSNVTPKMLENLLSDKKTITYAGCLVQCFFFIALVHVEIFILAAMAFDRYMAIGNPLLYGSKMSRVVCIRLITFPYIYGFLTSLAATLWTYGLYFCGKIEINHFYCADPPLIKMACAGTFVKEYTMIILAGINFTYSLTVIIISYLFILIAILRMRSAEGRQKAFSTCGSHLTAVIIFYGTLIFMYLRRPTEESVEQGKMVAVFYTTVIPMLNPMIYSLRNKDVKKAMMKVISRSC
How it was run: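 Assay methods differ from source to source, frequently being transient luciferase assays in mammalian cell lines. For each receptor–molecule pair, the label responsive (active) applies when the original authors judged the measured signal statistically different from baseline, and non-responsive (inactive) applies otherwise.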

Odorant receptor agonist call, inactive:
CCCCC(=O)OCC
CSC
CCCCCC1CCC(=O)O1 (centres undefined)
CCC(S)C(C)=O (centres undefined)
CCCSSSCCC
CCCCC(CC)CCC(=O)O (centres undefined)
COc1ccc(C)cc1O
CC1=CCC(C(C)(C)S)CC1 (centres undefined)
CCC(C)CO (centres undefined)
CCCCCCCC1CCCC(=O)O1 (centres undefined)
CCOC(=O)CCC(C)C
CCCCCC=CC=CC=O
C=C(C)C1CC=C(C)CC1 (centres undefined)
CC(=O)OCCC(C)C
CC(=O)C1=NCCS1
COc1ccc2ccc(=O)oc2c1
C=CC(=O)CC=CCC
CCCC1CCCC(=O)O1 (centres undefined)
COCCC(C)(C)S
OCCc1ccccc1
CCCCCCCC1CCC(=O)O1 (centres undefined)
CCC(C)CCC(=O)[O-] (centres undefined)
CCC=CCCOC(C)=O
CCOC(=O)C=Cc1ccccc1
Cc1cccc(C)c1O
CCCC(O)CC(=O)OCC (centres undefined)
CC(=O)O
CCCCCC(=O)OCC
CCC(=O)C(C)S (centres undefined)
CCCCCC(C)O (centres undefined)
Cc1ccc(O)cc1
CCCCC1CCC(=O)O1 (centres undefined)
CCCCCCC=CC=O
CC1=CCC(C(C)C)C=C1 (centres undefined)
COC(=O)C=Cc1ccccc1
COC1=C(C)OC(C)C1=O (centres undefined)
CCCC(=O)OCC
CC(=O)c1ccc(C)cc1
CCCCCC=CC=O
